The values below come from ChEMBL document CHEMBL3525931, “Stereoselective interaction of pantoprazole with ABCG2. II. In vitro flux analysis” (Drug Metab Dispos, 2012).

Structures are written as SMILES.

Series [1] can be described thus: Observed permeability in MDCK2 cells assessed as basolateral to apical transport at 30 uM after 0.5 to 1 hrs by HPLC method. The class given is ADME, cell-based, Canis lupus familiaris. Conditions: dog, mdck-ii. In short, it runs like this:
(§1)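 Mock (empty pcDNA3.1) or rat Abcg2/human ABCG2-transfected MDCKII, G418-selected, seeded on 3.0-μm Transwell filters at 1.0×10^6 cells/well, grown 4 days to TEER >200 Ω·cm². Single isomer loaded apical or basolateral in serum-free Opti-MEM I with 0.2 μCi/ml [3H]mannitol, 37°C 5% CO2. Receiver sampled at 0.5 and 1 h. Quantified by HPLC-UV 290 nm. Permeability = initial rate/(area × donor concentration). Efflux ratio = B→A rate / A→B rate. n = 3, mean ± S.D.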

A short description of series [2]: Asymmetry efflux ratio in MDCK2 cells assessed as drug transport ratio at 30 uM after 0.5 to 1 hrs by HPLC method. In kind it is ADME, cell-based, Canis lupus familiaris, MDCK-II. As to conditions: dog, MDCK. The method, boiled down: as §1
A short description of series [3]: Observed permeability in MDCK2 cells assessed as apical to basolateral transport at 3 uM after 0.5 to 1 hrs by HPLC method. The class given is ADME, cell-based, Canis lupus familiaris. Conditions: dog, mdck-ii. In short, it runs like this: as §1
Series [4] concerns the target T1, ABCG2 (Homo sapiens, UniProt Q9UNQ0).
T1 sequence (Q9UNQ0 whole entry): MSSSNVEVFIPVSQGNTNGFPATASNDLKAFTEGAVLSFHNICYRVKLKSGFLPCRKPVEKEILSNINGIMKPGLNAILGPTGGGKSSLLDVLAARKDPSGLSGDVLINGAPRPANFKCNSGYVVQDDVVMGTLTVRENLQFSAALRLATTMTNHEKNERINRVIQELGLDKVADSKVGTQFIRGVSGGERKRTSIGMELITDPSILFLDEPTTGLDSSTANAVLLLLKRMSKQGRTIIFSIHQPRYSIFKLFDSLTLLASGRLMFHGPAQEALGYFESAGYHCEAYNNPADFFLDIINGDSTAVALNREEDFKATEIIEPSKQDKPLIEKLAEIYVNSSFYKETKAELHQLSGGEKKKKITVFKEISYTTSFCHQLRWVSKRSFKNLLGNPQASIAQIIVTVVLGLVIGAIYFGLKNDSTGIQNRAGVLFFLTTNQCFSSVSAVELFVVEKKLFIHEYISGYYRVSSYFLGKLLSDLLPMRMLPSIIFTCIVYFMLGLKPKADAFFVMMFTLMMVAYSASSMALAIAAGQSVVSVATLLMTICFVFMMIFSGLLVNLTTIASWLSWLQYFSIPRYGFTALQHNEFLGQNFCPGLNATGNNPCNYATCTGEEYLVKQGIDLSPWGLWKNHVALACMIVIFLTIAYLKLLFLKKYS
Description: Asymmetry efflux ratio in MDCK2 cells expressing human ABCG2 assessed as ABCG2-mediated drug transport ratio at 30 uM after 0.5 to 1 hrs by HPLC method. In kind it is ADME, cell-based. The method, boiled down: as §1

The nature of series [5]: Asymmetry efflux ratio in MDCK2 cells assessed as drug transport ratio at 3 to 200 uM after 0.5 to 1 hrs by HPLC method. As to conditions: dog, MDCK. In kind it is ADME, cell-based, Canis lupus familiaris, MDCK-II. In short, it runs like this:
as §1

Series [6] concerns the target T2, ABCG2 (Rattus norvegicus, UniProt Q80W57).
T2 sequence (Q80W57 whole entry): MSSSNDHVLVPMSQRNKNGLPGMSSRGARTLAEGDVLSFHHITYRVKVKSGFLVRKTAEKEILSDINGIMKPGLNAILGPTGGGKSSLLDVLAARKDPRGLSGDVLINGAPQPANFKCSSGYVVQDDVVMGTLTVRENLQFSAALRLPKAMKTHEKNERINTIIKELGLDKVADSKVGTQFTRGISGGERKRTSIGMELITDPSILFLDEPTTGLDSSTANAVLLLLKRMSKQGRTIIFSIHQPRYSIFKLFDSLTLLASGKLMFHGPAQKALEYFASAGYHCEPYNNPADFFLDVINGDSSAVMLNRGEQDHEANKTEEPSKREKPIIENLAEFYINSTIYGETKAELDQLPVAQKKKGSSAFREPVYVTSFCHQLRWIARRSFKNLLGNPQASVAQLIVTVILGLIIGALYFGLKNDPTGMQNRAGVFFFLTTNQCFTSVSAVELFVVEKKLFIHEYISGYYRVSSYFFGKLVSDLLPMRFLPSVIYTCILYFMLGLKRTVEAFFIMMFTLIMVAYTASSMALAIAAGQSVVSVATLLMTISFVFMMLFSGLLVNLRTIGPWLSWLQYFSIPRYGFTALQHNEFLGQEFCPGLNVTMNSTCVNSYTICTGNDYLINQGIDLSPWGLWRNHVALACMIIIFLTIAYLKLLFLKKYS
Description: Asymmetry efflux ratio in MDCK2 cells expressing rat ABCG2 assessed as ABCG2-mediated drug transport ratio at 50 uM after 0.5 to 1 hrs by HPLC method. In kind it is ADME, cell-based. In short, it runs like this: as §1

Series [7] addresses T2, ABCG2. The series can be described thus: Asymmetry efflux ratio in MDCK2 cells expressing rat ABCG2 assessed as ABCG2-mediated drug transport ratio at 200 uM after 0.5 to 1 hrs by HPLC method. In kind it is ADME, cell-based. In short, it runs like this: as §1
For series [8], the target named is T3, Broad substrate specificity ATP-binding cassette transporter ABCG2 (Rattus norvegicus, UniProt Q80W57).
T3 sequence (Q80W57 whole entry): T2 sequence (Q80W57 whole entry)
The series can be described thus: Observed permeability in MDCK2 cells expressing rat ABCG2 assessed as ABCG2-mediated apical to basolateral transport at 10 uM after 0.5 to 1 hrs by HPLC method. The class given is ADME, cell-based. Conditions: mdck-ii. The method, boiled down:
as §1

Series [9] deals with T3, Broad substrate specificity ATP-binding cassette transporter ABCG2. The series can be described thus: Maximum drug transport rate in MDCK2 cells expressing rat ABCG2 assessed as ABCG2-mediated transport by HPLC method. The class given is ADME, cell-based. As to conditions: mdck-ii. In short, it runs like this:
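Kinetics came from the same Transwell bidirectional flux runs in rat Abcg2- or human ABCG2-MDCKII, with donor 3–200 μM single isomer. Cellular concentrations were predicted from a three-compartment model using PS_D from mock cells and PS_PC from mannitol. Apparent apical efflux permeability was fitted against predicted cellular concentration by saturable kinetics to give K_M and T_max.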

Series [10] concerns the target T4, Broad substrate specificity ATP-binding cassette transporter ABCG2 (Homo sapiens, UniProt Q9UNQ0).
T4 sequence (Q9UNQ0 whole entry): T1 sequence (Q9UNQ0 whole entry)
Description: Observed permeability in MDCK2 cells expressing human ABCG2 assessed as ABCG2-mediated apical to basolateral transport at 30 uM after 0.5 to 1 hrs by HPLC method. The class given is ADME, cell-based. As to conditions: mdck-ii. The method, boiled down:
as §1

Series [11] deals with T4, Broad substrate specificity ATP-binding cassette transporter ABCG2. The series can be described thus: Observed permeability in MDCK2 cells expressing human ABCG2 assessed as ABCG2-mediated apical to basolateral transport at 200 uM after 0.5 to 1 hrs by HPLC method. In kind it is ADME, cell-based. Conditions: mdck-ii. In short, it runs like this: as §1
Series [12] addresses T2, ABCG2. Description: Asymmetry efflux ratio in MDCK2 cells expressing rat ABCG2 assessed as ABCG2-mediated drug transport ratio at 10 uM after 0.5 to 1 hrs by HPLC method. In kind it is ADME, cell-based. In short, it runs like this: as §1
In series [13] the target is T3, Broad substrate specificity ATP-binding cassette transporter ABCG2. Description: Observed permeability in MDCK2 cells expressing rat ABCG2 assessed as ABCG2-mediated basolateral to apical transport at 30 uM after 0.5 to 1 hrs by HPLC method. The class given is ADME, cell-based. As to conditions: mdck-ii. In short, it runs like this:
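rAbcg2-transfected MDCKII monolayers seeded at 1.0×10^6 cells/well on 3.0-μm filters, grown 4 days to TEER >200 Ω·cm². Serum-free Opti-MEM I on both sides. Individual PAN isomer plus 0.2 μCi/ml [3H]mannitol loaded basolaterally, 37°C, 5% CO2. Receiver sampled at 0.5 and 1 h, PAN quantified by HPLC-UV 290 nm. P_obs = initial transfer rate/(area × initial donor concentration). Mean ± S.D., n = 3.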

Series [14] shares this target. The series can be described thus: Observed permeability in MDCK2 cells expressing rat ABCG2 assessed as ABCG2-mediated apical to basolateral transport at 3 uM after 0.5 to 1 hrs by HPLC method. The class given is ADME, cell-based. As to conditions: mdck-ii. In short, it runs like this: as §1

In the case of `COc1ccnc(C[S@+]([O-])c2nc3cc(OC(F)F)ccc3[nH]2)c1OC`, the Papp is recorded as 123 uL/hr/cm2 in series [1]; 118 uL/hr/cm2 in series [3]; 30.1 uL/hr/cm2 in [8]; 67.6 uL/hr/cm2 in [10]; 132 uL/hr/cm2 in series [11]; 151 uL/hr/cm2 in [13]. Also, in series [14], the Papp came out at 7.4 uL/hr/cm2. Besides, the efflux ratio (usually a quotient of directional permeabilities that is used to spot active efflux) at 30 µM in series [2] was 1.07; in series [4] it was 3.12. Also, the efflux ratio at up to 200 µM in series [5] stood at 1.04. Moreover, the efflux ratio at 50 µM in series [6] amounted to 1.26. The efflux ratio at 200 µM in series [7] was found to be 1.07. The Drug transport in series [9] is given as 2.49 nmol/hr.cm2. The efflux ratio at 10 µM in [12] turned out to be 7.44.

With `COc1ccnc(C[S@@+]([O-])c2nc3cc(OC(F)F)ccc3[nH]2)c1OC`, the Papp in series [1] was determined as 116 uL/hr/cm2; in [3], 116 uL/hr/cm2; in [8], 20.9 uL/hr/cm2; in series [10], 43.6 uL/hr/cm2; in [11], 126 uL/hr/cm2; in series [13], 206 uL/hr/cm2. The Papp in [14] is listed as 12.8 uL/hr/cm2. For the same compound, the efflux ratio at 30 µM in [2] was determined as 1.06; in series [4] it was 5.5. The efflux ratio at up to 200 µM in series [5] stood at 1.04. Further, the efflux ratio at 50 µM in series [6] amounted to 2.46. In addition, the efflux ratio at 200 µM in series [7] came out at 1.29. The Drug transport in series [9] came out at 7.86 nmol/hr.cm2. For the same compound, the efflux ratio at 10 µM in series [12] is 11.
